Measurements from ChEMBL document CHEMBL3407400, “Design, synthesis and biological evaluations of chirally pure 1,2,3,4-tertrahydroisoquinoline analogs as anti-cancer agents” (Eur J Med Chem, 2015).

Test system: A549
Assay: Anticancer activity against human A549 cells after 48 hrs by MTT assay
Type: functional, cell-based
Conditions: A549, 48 h
How it was run: (§1)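 Cell lines held in DMEM or MEM with 10% FBS and antibiotic-antimycotic at 37 °C, 5% CO2. Cells seeded at 1 × 10⁴ per well in DMEM with 10% FBS and left 24 h. Compounds diluted in medium and added alongside vehicle control for 48 h. MTT (5 mg/mL) added for 4 h, formazan dissolved in DMSO, absorbance read at 570 nm.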

| IC50 | SMILES |
| --- | --- |
| 39.8 µM | COc1cccc(/C=C/C(=O)N2Cc3ccccc3[C@@H](OCc3ccccc3)[C@@H]2CO)c1OC |
| 9.33 µM | CC#CC(=O)N1Cc2ccccc2[C@@H](OCc2ccccc2)[C@@H]1CO |

Continued, compound first:

| SMILES | IC50 |
| --- | --- |
| O=C(/C=C/c1cccc(O)c1)N1Cc2ccccc2[C@@H](OCc2ccccc2)[C@@H]1CO | 4.36 µM |
| O=C(/C=C/c1ccccc1)N1Cc2ccccc2[C@@H](OCc2ccccc2)[C@@H]1CO | 25.1 µM |
| Cc1ccc(S(=O)(=O)N[C@H](C(=O)N2Cc3ccccc3[C@@H](OCc3ccccc3)[C@@H]2CO)C(C)C)cc1 | 79.4 µM |

Test system: MCF7
Assay: Anticancer activity against human MCF7 cells after 48 hrs by MTT assay
Type: functional, cell-based
Conditions: MCF7, 48 h
How it was run: as §1

| IC50 | SMILES |
| --- | --- |
| 55.1 µM | COc1cccc(/C=C/C(=O)N2Cc3ccccc3[C@@H](OCc3ccccc3)[C@@H]2CO)c1OC |
| 18.6 µM | CC#CC(=O)N1Cc2ccccc2[C@@H](OCc2ccccc2)[C@@H]1CO |

Further lines, the compound ahead of its results:

| SMILES | IC50 |
| --- | --- |
| O=C(/C=C/c1cccc(O)c1)N1Cc2ccccc2[C@@H](OCc2ccccc2)[C@@H]1CO | 19.2 µM |
| O=C(/C=C/c1ccccc1)N1Cc2ccccc2[C@@H](OCc2ccccc2)[C@@H]1CO | 39.8 µM |
| Cc1ccc(S(=O)(=O)N[C@H](C(=O)N2Cc3ccccc3[C@@H](OCc3ccccc3)[C@@H]2CO)C(C)C)cc1 | 60.4 µM |

Test system: HeLa
Assay: Anticancer activity against human HeLa cells after 48 hrs by MTT assay
Type: functional, cell-based
Conditions: not given
How it was run: as §1

| IC50 | SMILES |
| --- | --- |
| 32.8 µM | COc1cccc(/C=C/C(=O)N2Cc3ccccc3[C@@H](OCc3ccccc3)[C@@H]2CO)c1OC |
| 11.6 µM | CC#CC(=O)N1Cc2ccccc2[C@@H](OCc2ccccc2)[C@@H]1CO |

Second part, the compound before the results:

| SMILES | IC50 |
| --- | --- |
| O=C(/C=C/c1cccc(O)c1)N1Cc2ccccc2[C@@H](OCc2ccccc2)[C@@H]1CO | 15.8 µM |
| O=C(/C=C/c1ccccc1)N1Cc2ccccc2[C@@H](OCc2ccccc2)[C@@H]1CO | 27.7 µM |
| Cc1ccc(S(=O)(=O)N[C@H](C(=O)N2Cc3ccccc3[C@@H](OCc3ccccc3)[C@@H]2CO)C(C)C)cc1 | 92.6 µM |

Test system: HepG2
Assay: Anticancer activity against human HepG2 cells after 48 hrs by MTT assay
Type: functional, cell-based
Conditions: HepG2, 48 h
How it was run: as §1

| IC50 | SMILES |
| --- | --- |
| 31 µM | COc1cccc(/C=C/C(=O)N2Cc3ccccc3[C@@H](OCc3ccccc3)[C@@H]2CO)c1OC |
| 7.94 µM | CC#CC(=O)N1Cc2ccccc2[C@@H](OCc2ccccc2)[C@@H]1CO |

The next lines start with the compound.

| SMILES | IC50 |
| --- | --- |
| O=C(/C=C/c1cccc(O)c1)N1Cc2ccccc2[C@@H](OCc2ccccc2)[C@@H]1CO | 2.82 µM |
| O=C(/C=C/c1ccccc1)N1Cc2ccccc2[C@@H](OCc2ccccc2)[C@@H]1CO | 20.7 µM |
| Cc1ccc(S(=O)(=O)N[C@H](C(=O)N2Cc3ccccc3[C@@H](OCc3ccccc3)[C@@H]2CO)C(C)C)cc1 | 32 µM |

Test system: DU-145
Assay: Anticancer activity against human DU145 cells after 48 hrs by MTT assay
Type: functional, cell-based
Conditions: DU-145, 48 h
How it was run: as §1

| IC50 | SMILES |
| --- | --- |
| 29.9 µM | COc1cccc(/C=C/C(=O)N2Cc3ccccc3[C@@H](OCc3ccccc3)[C@@H]2CO)c1OC |
| 6.16 µM | CC#CC(=O)N1Cc2ccccc2[C@@H](OCc2ccccc2)[C@@H]1CO |

The remaining lines, values behind:

| SMILES | IC50 |
| --- | --- |
| O=C(/C=C/c1cccc(O)c1)N1Cc2ccccc2[C@@H](OCc2ccccc2)[C@@H]1CO | 2.08 µM |
| O=C(/C=C/c1ccccc1)N1Cc2ccccc2[C@@H](OCc2ccccc2)[C@@H]1CO | 12.9 µM |
| Cc1ccc(S(=O)(=O)N[C@H](C(=O)N2Cc3ccccc3[C@@H](OCc3ccccc3)[C@@H]2CO)C(C)C)cc1 | 31.6 µM |
